Compound activity deposited in PubChem by several laboratories.
Compounds with a hit are over-represented: about 4.4% of the library has one in this group of screens.
AI-2 QS modul = Vibrio harveyi AI-2 quorum sensing modulators, primary screen, JMH597 strain, luminescence/OD600 ratio | activity change, % at 7.5 µM | Vibrio harveyi JMH597 AI-2 luminescence/OD600 ratio, 9 h; stronger effect = lower value; strain lacks LuxN and CqsS sensors; 0 = neutral-control median | 0.4% of 300,000 active; in the data active = activity change below about -75%, passing the limit was not always enough;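 note: luminescence divided by OD600 gain over 9 h not by final OD600 alone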
HTR2A ag = mouse Htr2a agonists via beta-arrestin recruitment, primary screen, cell-based, luminescence. CHO-K1 mHTR2A beta-arrestin complementation; percent of 30 µM serotonin response. activation, % at 7.6 µM. 0.66% of 360,000 active. AID 624169, 2012. 5-hydroxytryptamine receptor 2A (Mus musculus), P35363;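 active = activation above a run cutoff, the mean activation of all tested compounds plus 3 SD, cut at about 14% in these data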;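 note: 0% = plate median of compound wells and 100% = 30 µM serotonin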
Target sequence (P35363 whole entry, looked up): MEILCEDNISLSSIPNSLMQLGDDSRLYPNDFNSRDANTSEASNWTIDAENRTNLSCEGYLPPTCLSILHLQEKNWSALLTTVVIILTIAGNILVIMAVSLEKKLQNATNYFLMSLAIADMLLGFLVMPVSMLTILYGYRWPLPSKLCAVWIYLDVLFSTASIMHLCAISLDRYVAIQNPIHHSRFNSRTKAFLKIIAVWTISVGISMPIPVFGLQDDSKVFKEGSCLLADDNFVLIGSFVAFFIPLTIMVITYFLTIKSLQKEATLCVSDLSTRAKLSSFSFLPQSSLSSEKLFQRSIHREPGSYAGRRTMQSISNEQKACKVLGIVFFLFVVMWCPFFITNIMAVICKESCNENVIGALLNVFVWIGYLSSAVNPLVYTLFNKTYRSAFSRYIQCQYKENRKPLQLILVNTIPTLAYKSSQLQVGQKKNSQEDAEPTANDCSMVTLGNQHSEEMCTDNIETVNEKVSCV
AHR activator = AHR activators, primary screen, cell-based, luminescence, luciferase reporter, human | AHR-responsive luciferase reporter cells | activation, % at 5 µM | AID 2796, 2010 | 2.5% of 320,000 active; in the data active = activation above about 47%;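 note: 0% = vehicle wells and 100% = reference agonist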
bovine MsrA act = bovine MsrA enzyme activators, primary screen, biochemical, absorbance, HTS. purified bovine MsrA, absorbance read-out. activation, % at 10.6 µM. 0.3% of 360,000 active. AID 602163, 2012; in the data active = activation above about 7.5%;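 note: 0% = vehicle and 100% = reference activator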
Tb MetRS inh = T. brucei MetRS inhibitors, primary screen, biochemical, luminescence | purified T. brucei MetRS, ATP depletion, Kinase-Glo luminescence | inhibition, % at 11.9 µM | 0.4% of 360,000 active | AID 624268, 2012;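 active = inhibition above a per-plate cutoff of the control wells' mean inhibition plus 3 SD, cut at about 5.5% in these data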;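 note: 0% = DMSO wells median and 100% = median of wells with control inhibitor compound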
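Dosing: 11.9 µM single point; system: parasite MetRS enzyme; technique: luminescence of leftover ATP; times: 15 min enzyme-compound preincubation, 2 h reaction, 10 min detection, 25 °C; replicates: each compound tested once; read-out basis: percent inhibition relative to median high and low control wells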
MsrA inhibitor = bovine MsrA enzyme inhibitors, primary screen, biochemical, absorbance, HTS; purified bovine MsrA, absorbance read-out; inhibition, % at 15.5 µM; 0.75% of 360,000 active; AID 651718, 2012;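 note: 0% = vehicle wells with enzyme and 100% = reference inhibitor wells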
MsrA inh confirm = bovine MsrA inhibitors, retest, confirmation, biochemical, absorbance, HTS | purified bovine MsrA, absorbance read-out | shares compounds with MsrA inhibitor | inhibition, % at 15.5 µM | 41% of 2,300 active;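 note: coupled to thioredoxin reductase with NADPH and selenocystamine and DMSO as substrate; 0% = vehicle only and 100% = full effect of reference inhibitor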
Active calls of the source: *; / = not tested or not shown. Cut-off read from the data, not from the text of the source, unless noted: active = inhibition above about 4.5%; inactive = the rest.

SMILES | AI-2 QS modul | HTR2A ag | AHR activator | bovine MsrA act | Tb MetRS inh | MsrA inhibitor | MsrA inh confirm
CCC(=O)/C=C1\Sc2ccc(OC)cc2N1CC | 11 | 4 | 1 | -7 | -1 | 5.7* | 4
Cc1nc(Nc2ccncc2)c2oc3ccccc3c2n1 | 18 | -1 | 29 | -9 | -1 | 5.4* | 2
Cc1c(NC(=S)N/N=C/C=C/c2ccccc2)c(=O)n(-c2ccccc2)n1C | 8 | 2 | -1 | -6 | 3 | 6.4* | 6.8*
CCN(C(=O)CCS(=O)(=O)c1ccc(Br)cc1)c1ccc2c(c1)OCO2 | / | -3 | 2 | -2 | -1 | 14* | 7.3*
O=C(CSc1nnc(SCC(=O)NCc2ccc3c(c2)OCO3)s1)NCc1ccc2c(c1)OCO2 | / | 3 | / | -1 | 0 | 1 | /
COc1ccccc1Nc1nc(-c2sc(NC(=O)c3ccccc3)nc2C)cs1 | 11 | 4 | 28 | -3 | 0 | 2 | /
O=C(O)COc1ccc(/C=N/NC(=O)/C(=C/C=C/c2ccccc2)NC(=O)c2ccccc2)cc1 | 19 | -5 | 7 | -11 | 0 | 8.4* | 7.9*
Cc1ccccc1C(=O)NCC(C)NC(=O)c1ccccc1C (centres undefined) | 19 | 2 | 0 | -3 | 0 | -1 | /
CC1(C)OC(=O)C(=Cc2ccc(-c3ccc(S(N)(=O)=O)cc3)o2)C(=O)O1 | 20 | 2 | 0 | -3 | -1 | 3 | /
Cc1ccc(N=Nc2c(N)n[nH]c2N)cc1 | 10 | -1 | 6 | -4 | -1 | 3 | /
Cc1ccc(N=Nc2c(N)nn(-c3ccccc3)c2N)cc1 | -29 | -4 | -6 | -4 | 0 | 5.0* | 2
COc1ccc(-c2cc(C(F)(F)F)n3nc(C(=O)O)nc3n2)cc1 | 32 | 4 | 0 | -5 | -1 | 5.1* | 4
CC(/C=C/c1ccc2c(c1)OCO2)=N/NC(=O)c1ccncc1 | 20 | -1 | 24 | -7 | 4 | 5.6* | 8.6*
Cn1c(=O)c2ccccc2n(C)c1=O | / | / | / | / | / | 1 | /
COc1cc(Cl)cc(/C=C/c2ccc3cccc(O)c3n2)c1OC | 20 | -3 | 40 | -3 | 0 | 0 | /
C[C@H]1[C@H](c2ccccc2)Oc2cccc(NCCc3ccccc3)c2S(=O)(=O)N1Cc1ccc(F)cc1 | / | / | / | / | / | -1 | /
COc1ccc(S(=O)(=O)N(CC(=O)NCc2ccncc2)c2cc(C)cc(C)c2)cc1OC | 4 | 4 | 7 | 0 | 0 | 0 | /
O=C(O)CCCC(=O)OCCCc1cc2ccccc2c(=O)o1 | / | / | / | / | / | 0 | /
COc1ccc(/C=N/NC(=O)c2c(C)n(C)c3ccc(OC)cc23)c(OC)c1 | 27 | -1 | 17 | -5 | 0 | 4.9* | 4
COc1ccc(OCCCC(=O)N(C)CC(=O)Nc2ccccc2Cl)cc1 | 10 | -4 | -1 | -2 | 0 | -1 | /
O=C(CSc1nnc(-c2ccncc2)o1)NCc1ccccc1 | 3 | 3 | 0 | -13 | -1 | 2 | /
COCc1[nH]nc2c1C(c1cccc(C(F)(F)F)c1)NC2=O (centres undefined) | / | / | / | / | / | 1 | /
COc1ccc(-c2cc(C(F)F)nc(-n3nc(C)cc3C)n2)cc1 | 24 | 1 | -1 | -3 | 0 | 15* | 16*
COc1cc(C(=O)C(=O)c2ccc(O)c(OC)c2)ccc1O | 28 | 7 | -1 | -4 | 0 | 6.4* | 4
CC(C)(C)NC(=O)c1nc2nc(-c3ccccc3)cc(C(F)(F)F)n2n1 | -1 | 0 | 11 | -2 | 0 | 1 | /
SMILES | AI-2 QS modul | HTR2A ag | AHR activator | bovine MsrA act | Tb MetRS inh | MsrA inhibitor | MsrA inh confirm
CCCN1CCCc2cc(CN)ccc21 | 33 | 2 | 3 | -6 | 0 | 16* | -1
C/C(=N\N=C(/N)SC1CC(=O)N(c2ccccc2)C1=O)c1cccs1 (centres undefined) | -24 | -3 | 23 | -7 | 0 | 5.1* | 2
Cc1cccc(NC(=O)C2CC(=O)OC23CCCCC3)c1 (centres undefined) | 16 | -3 | 2 | -2 | 0 | -2 | /
Oc1ccc(/C=N/NC(=S)Nc2cccnc2)cc1 | 8 | -1 | 54* | -2 | 0 | 7.9* | 6.2*
COCCNC(=O)Cn1cc(C(=O)c2ccco2)c2ccccc21 | -4 | 1 | 4 | -5 | 0 | 7.2* | 3
O=C(Nc1ccc(-c2nc3ccccc3o2)cc1)c1cc(-n2cnnc2)ccc1Cl | 11 | 1 | -7 | -2 | -1 | 1 | /
CCOc1ccc2[nH]c(C(=O)N/N=C/c3ccc(OC)cc3)cc2c1 | 10 | 5 | / | -6 | -1 | 4 | /
COc1ccc(/C=C/C(=O)C2(O)CCCCC2)cc1 | -65 | 0 | 0 | -6 | -1 | 5.2* | 3
CN=c1sc2c(n1C)C(=O)c1ccccc1C2=O | / | -1 | / | 6 | 0 | 9.7* | 7.0*
O=C(N/N=C/c1ccc2ncccc2c1)c1ccco1 | 37 | 3 | 6 | -10 | -2 | 5.2* | 3
CCOC(=O)c1sc(/N=C/c2ccc(O)cc2O)cc1C | 14 | 1 | 11 | -11 | 0 | 5.3* | 2
C=CCNc1sc(C(=O)C2CC2)c(N)c1C#N | / | -3 | 13 | -8 | -1 | 6.4* | 4.8*
CC(Nc1nc2ccccc2n2cnnc12)c1ccccc1 (centres undefined) | 19 | 0 | 7 | -9 | 0 | 12* | 7.2*
Nc1[nH]c(C(=O)c2ccc(Br)cc2)c(-c2ccc(Br)cc2)c1C(=O)NCc1cccc2ccccc12 | / | / | / | / | / | 1 | /
COc1ccc(OCC(O)CNS(=O)(=O)c2ccc(NC(C)=O)cc2)cc1 (centres undefined) | 8 | 3 | -2 | -3 | 0 | 1 | /
NC1=NC(=O)/C(=C/c2cccs2)S1 | 33 | 5 | 5 | -4 | 0 | 6.2* | 4
